# Measured values taken from ChEMBL document CHEMBL2407064 (J Med Chem, 2013).
# Calls of active or inactive are those of the source. No cut-off for these calls is given here.
# How the values were obtained:
# [1] = biological target: T1, Neuronal acetylcholine receptor; alpha3/alpha6/beta2/beta3 (Homo sapiens, UniProt P17787+P32297+Q05901+Q15825); assay: Antagonist activity at human alpha6/alpha3beta2beta3 nAChR expressed in human SHEP1 cells assessed as inhibition of carbamylcholine-induced 86Rb+ ion efflux preincubated for 10 mins by liquid scintillation counting analysis; type: cell-based
# [2] = biological target: T1, Neuronal acetylcholine receptor; alpha3/alpha6/beta2/beta3; assay: Agonist activity at human alpha6/alpha3beta2beta3 nAChR expressed in human SHEP1 cells assessed as stimulation of 86Rb+ ion efflux after 5 mins by liquid scintillation counting analysis; type: cell-based
# [3] = tested on: Mus musculus; assay: Toxicity in BALB/cJ mouse assessed as mortality at 10 mg/kg, ip; type: organism-based; parameters: dose 10 mg/kg, route intraperitoneal; conditions: in vivo
# [4] = biological target: T2, Acetylcholine receptor; alpha1/beta1/delta/gamma (Homo sapiens) (UniProt P02708+P07510+P11230+Q07001); assay: Agonist activity at alpha1beta1gammadelta nAChR in human TE671/RD cells assessed as stimulation of 86Rb+ ion efflux after 5 mins by liquid scintillation counting analysis; type: cell-based
# Summary of the method: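 Human TE671/RD cells, which natively express muscle-type α1β1γδ nAChRs, maintained at low passage (1–26) and split 1/300 weekly. 86Rb+ efflux. Agonism given as EC50 with efficacy normalized to carbamylcholine.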
# [5] = tested on: Mus musculus; assay: Toxicity in BALB/cJ mouse assessed as occurrence of tremor at 5 mg/kg, ip; type: organism-based; parameters: dose 5 mg/kg, route intraperitoneal; conditions: in vivo
# [6] = tested on: Mus musculus; assay: Toxicity in BALB/cJ mouse assessed as sedative effect at 5 mg/kg, ip; type: organism-based; parameters: dose 5 mg/kg, route intraperitoneal; conditions: in vivo
# [7] = biological target: T2, Acetylcholine receptor; alpha1/beta1/delta/gamma (Homo sapiens); assay: Antagonist activity at alpha1beta1gammadelta nAChR in human TE671/RD cells assessed as inhibition of carbamylcholine-induced 86Rb+ ion efflux preincubated for 10 mins by liquid scintillation counting analysis; type: cell-based
# [8] = Metabolic stability in human liver microsomes assessed as compound remaining at 0.1 uM after 1 hr; type: ADME, Microsome; conditions: read-out: Stability
# Summary of the method: (§1)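 Human or CD-1 mouse liver microsomes incubated with 0.1 μM test compound for 1 h. Percent parent compound remaining unchanged was measured.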
# [9] = tested on: Caco-2; assay: Permeability from apical to basolateral side in human Caco2 cells at pH 7.4; type: ADME, cell-based; conditions: caco-2, pH 7.4
# Summary of the method: (§2)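 Bidirectional Caco-2 monolayer permeability, apical-to-basolateral and basolateral-to-apical, at pH 7.4 on both sides. Run with and without the P-gp inhibitor verapamil. Apparent permeability given in cm/s.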
# [10] = biological target: CYP2C19 (Homo sapiens, UniProt P33261); assay: Inhibition of CYP2C19 (unknown origin) at 10 uM relative to control; type: ADME
# Summary of the method: (§3)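 Inhibition of CYP1A, CYP2C9, CYP2C19, CYP2D6 and CYP3A isoforms measured in the presence of 10 μM test compound, expressed as percent inhibition.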
# [11] = Metabolic stability in CD-1 mouse liver microsomes assessed as compound remaining at 0.1 uM after 1 hr; type: ADME, Microsome; conditions: CD-1, liver microsomes; read-out: Stability; summary of the method: as §1
# [12] = Metabolic stability in human hepatocytes assessed as compound remaining at 1 uM after 2 hrs; type: ADME, cell-based, Hepatocyte; conditions: read-out: Stability
# Summary of the method: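 Cryopreserved human hepatocytes incubated with 1 μM test compound for 2 h. Percent parent compound remaining unchanged was measured.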
# [13] = tested on: Salmonella typhimurium; assay: Genotoxicity in Salmonella typhimurium TA1535 at 5 to 100 uM by Ames test; type: toxicity, organism-based; conditions: salmonella enterica subsp. enterica serovar typhimurium
# Summary of the method: (§4)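 Bacterial reverse mutation (Ames) test in TA98, TA100, TA1535 and TA1537 strains, with and without liver S9 metabolic activation. Test concentrations 5, 10, 50 and 100 μM.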
# [14] = tested on: Plasma; assay: Plasma protein binding in CD-1 mouse at 10 uM; type: ADME, cell-free
# Summary of the method: (§5)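 Plasma protein binding measured in human and CD-1 mouse plasma at 10 μM test compound, given as percent bound.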
# [15] = biological target: T3, hERG (KCNH2) (Homo sapiens, UniProt Q12809); assay: Inhibition of human ERG at 0.1 uM relative to control
# Summary of the method: (§6)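 Human ERG inhibition tested at three concentrations (0.1, 1 and 10 μM), expressed as percent inhibition.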
# [16] = tested on: Salmonella typhimurium; assay: Genotoxicity in Salmonella typhimurium TA1537 at 5 to 100 uM by Ames test; type: toxicity, organism-based; conditions: salmonella enterica subsp. enterica serovar typhimurium; summary of the method: as §4
# [17] = biological target: CYP2D6 (Homo sapiens, UniProt P10635); assay: Inhibition of CYP2D6 (unknown origin) at 10 uM relative to control; type: ADME; summary of the method: as §3
# [18] = tested on: Caco-2; assay: Permeability from basolateral to apical side in human Caco2 cells at pH 7.4; type: ADME, cell-based; conditions: caco-2, pH 7.4; summary of the method: as §2
# [19] = tested on: Salmonella typhimurium; assay: Genotoxicity in Salmonella typhimurium TA1537 at 5 to 10 uM by Ames test in presence of liver S9 fraction; type: toxicity, organism-based; conditions: salmonella enterica subsp. enterica serovar typhimurium, s9, 10 µM
# [20] = tested on: Plasma; assay: Plasma protein binding in human at 10 uM; type: ADME, cell-free; summary of the method: as §5
# [21] = tested on: Salmonella typhimurium; assay: Genotoxicity in Salmonella typhimurium TA100 at 5 to 100 uM by Ames test in presence of liver S9 fraction; type: toxicity, organism-based; conditions: salmonella enterica subsp. enterica serovar typhimurium, s9, 100 µM; summary of the method: as §4
# [22] = biological target: CYP2C9 (Homo sapiens, UniProt P11712); assay: Inhibition of CYP2C9 (unknown origin) at 10 uM relative to control; type: ADME; summary of the method: as §3
# [23] = biological target: T4, Neuronal acetylcholine receptor; alpha4/beta2 (Homo sapiens, UniProt P17787+P43681); assay: Agonist activity at human alpha4beta2 nACHR expressed in human SHEP1 cells assessed as stimulation of 86Rb+ ion efflux after 5 mins by liquid scintillation counting analysis; type: cell-based
# [24] = biological target: T3, hERG (KCNH2); assay: Inhibition of human ERG at 10 uM relative to control; summary of the method: as §6
# [25] = tested on: CYP3A; assay: Inhibition of CYP3A (unknown origin) at 10 uM relative to control; type: ADME; conditions: human; summary of the method: as §3
# [26] = biological target: T4, Neuronal acetylcholine receptor; alpha4/beta2; assay: Antagonist activity at human alpha4beta2 nACHR expressed in human SHEP1 cells assessed as inhibition of carbamylcholine-induced 86Rb+ ion efflux preincubated for 10 mins by liquid scintillation counting analysis; type: cell-based
# [27] = tested on: Salmonella typhimurium; assay: Genotoxicity in Salmonella typhimurium TA1537 at 50 to 100 uM by Ames test in presence of liver S9 fraction; type: toxicity, organism-based; conditions: salmonella enterica subsp. enterica serovar typhimurium, s9, 100 µM; summary of the method: as §4
# [28] = tested on: Salmonella typhimurium; assay: Genotoxicity in Salmonella typhimurium TA100 at 5 to 100 uM by Ames test; type: toxicity, organism-based; conditions: salmonella enterica subsp. enterica serovar typhimurium; summary of the method: as §4
# [29] = tested on: Salmonella typhimurium; assay: Genotoxicity in Salmonella typhimurium TA98 at 5 to 100 uM by Ames test in presence of liver S9 fraction; type: toxicity, organism-based; conditions: salmonella enterica subsp. enterica serovar typhimurium, s9, 100 µM; summary of the method: as §4
# [30] = tested on: Salmonella typhimurium; assay: Genotoxicity in Salmonella typhimurium TA1535 at 5 to 100 uM by Ames test in presence of liver S9 fraction; type: toxicity, organism-based; conditions: salmonella enterica subsp. enterica serovar typhimurium, s9, 100 µM; summary of the method: as §4
# [31] = tested on: Salmonella typhimurium; assay: Genotoxicity in Salmonella typhimurium TA98 at 5 to 100 uM by Ames test; type: toxicity, organism-based; conditions: salmonella enterica subsp. enterica serovar typhimurium; summary of the method: as §4
# [32] = Chemical stability of the compound at room temperature; type: physicochemical
# [33] = biological target: T3, hERG (KCNH2); assay: Inhibition of human ERG at 1 uM relative to control; summary of the method: as §6
# [34] = tested on: Salmonella typhimurium; assay: Genotoxicity in Salmonella typhimurium TA1537 up to 3 x 10^5 uM by Ames test in presence of liver S9 fraction; type: toxicity, organism-based; conditions: salmonella enterica subsp. enterica serovar typhimurium
# [35] = tested on: Salmonella typhimurium; assay: Genotoxicity in Salmonella typhimurium TA1537 up to 3 x 10^5 uM by Ames test; type: toxicity, organism-based; conditions: salmonella enterica subsp. enterica serovar typhimurium
# [36] = tested on: Mus musculus; assay: Antidepressant-like activity in BALB/cJ mouse assessed as decrease in immobility time at 1 to 10 mg/kg, ip administered 30 mins before test measured for 6 mins by forced swimming test; type: functional, organism-based
# Summary of the method: (§7)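 Male BALB/cJ mice, 8–10 weeks old. Drugs dissolved in water and given i.p. or orally at 10 ml/kg, 30 min before the trial. Sertraline 20 mg/kg was the positive control. Each mouse was placed in a glass cylinder with 12 cm of 23 ± 1 °C water, and immobility (floating) was timed over a 6 min trial. ANOVA with Fisher's LSD; n = 9–10/group.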
# [37] = tested on: Mus musculus; assay: Antidepressant-like activity in BALB/cJ mouse assessed as decrease in immobility time at 1 mg/kg, po administered 30 mins before test measured for 6 mins by forced swimming test; type: functional, organism-based; parameters: dose 1 mg/kg; summary of the method: as §7
# [38] = tested on: Mus musculus; assay: Antidepressant-like activity in BALB/cJ mouse assessed as decrease in immobility time at 1 mg/kg, ip administered 30 mins before test measured for 6 mins by forced swimming test; type: functional, organism-based; parameters: dose 1 mg/kg; summary of the method: as §7
# [39] = tested on: Mus musculus; assay: Antidepressant-like activity in BALB/cJ mouse assessed as decrease in immobility time at 20 mg/kg, ip administered 30 mins before test measured for 6 mins by forced swimming test; type: functional, organism-based; parameters: dose 20 mg/kg; summary of the method: as §7
# T1 sequence (P17787 whole entry): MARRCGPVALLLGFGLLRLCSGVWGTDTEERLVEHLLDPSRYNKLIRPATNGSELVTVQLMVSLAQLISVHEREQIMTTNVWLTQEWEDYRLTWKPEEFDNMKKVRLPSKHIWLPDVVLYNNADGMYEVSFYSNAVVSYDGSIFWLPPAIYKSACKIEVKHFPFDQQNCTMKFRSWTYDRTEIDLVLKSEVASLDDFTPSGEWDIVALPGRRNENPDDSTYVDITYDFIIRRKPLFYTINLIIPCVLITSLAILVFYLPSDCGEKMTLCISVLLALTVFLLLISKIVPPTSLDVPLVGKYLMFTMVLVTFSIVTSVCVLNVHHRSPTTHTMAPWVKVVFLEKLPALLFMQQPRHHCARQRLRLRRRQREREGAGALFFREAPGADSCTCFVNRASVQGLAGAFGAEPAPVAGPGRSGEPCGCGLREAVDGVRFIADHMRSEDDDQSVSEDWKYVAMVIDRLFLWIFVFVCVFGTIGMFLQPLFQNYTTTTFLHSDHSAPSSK
# T1 sequence (P32297 whole entry): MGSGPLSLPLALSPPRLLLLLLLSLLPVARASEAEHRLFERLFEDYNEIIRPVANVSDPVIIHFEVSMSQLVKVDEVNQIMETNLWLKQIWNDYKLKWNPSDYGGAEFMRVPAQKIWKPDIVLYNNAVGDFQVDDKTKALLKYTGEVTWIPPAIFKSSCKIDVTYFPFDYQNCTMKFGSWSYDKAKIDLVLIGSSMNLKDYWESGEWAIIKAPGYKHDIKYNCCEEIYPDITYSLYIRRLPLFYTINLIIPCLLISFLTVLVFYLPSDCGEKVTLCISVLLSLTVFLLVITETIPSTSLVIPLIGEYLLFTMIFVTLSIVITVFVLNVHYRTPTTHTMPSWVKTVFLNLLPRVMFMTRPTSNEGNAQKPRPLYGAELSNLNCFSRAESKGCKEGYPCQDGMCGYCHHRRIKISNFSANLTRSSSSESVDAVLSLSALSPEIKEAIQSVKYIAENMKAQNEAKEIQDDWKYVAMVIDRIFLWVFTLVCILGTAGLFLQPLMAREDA
# T1 sequence (Q15825 whole entry): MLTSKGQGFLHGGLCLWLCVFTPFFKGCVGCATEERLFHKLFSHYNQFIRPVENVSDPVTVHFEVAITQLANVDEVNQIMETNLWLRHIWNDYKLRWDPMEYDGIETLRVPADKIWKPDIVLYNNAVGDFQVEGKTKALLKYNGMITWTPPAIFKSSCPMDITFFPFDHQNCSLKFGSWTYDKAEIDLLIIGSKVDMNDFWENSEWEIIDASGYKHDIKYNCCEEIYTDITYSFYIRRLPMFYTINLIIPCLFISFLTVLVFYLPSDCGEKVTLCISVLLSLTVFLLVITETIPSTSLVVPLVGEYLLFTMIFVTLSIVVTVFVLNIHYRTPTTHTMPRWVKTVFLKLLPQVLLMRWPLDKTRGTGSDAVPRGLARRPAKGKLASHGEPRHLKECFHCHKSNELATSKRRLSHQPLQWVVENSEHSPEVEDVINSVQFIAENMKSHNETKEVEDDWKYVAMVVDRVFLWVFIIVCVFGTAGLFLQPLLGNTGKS
# T1 sequence (Q05901 whole entry): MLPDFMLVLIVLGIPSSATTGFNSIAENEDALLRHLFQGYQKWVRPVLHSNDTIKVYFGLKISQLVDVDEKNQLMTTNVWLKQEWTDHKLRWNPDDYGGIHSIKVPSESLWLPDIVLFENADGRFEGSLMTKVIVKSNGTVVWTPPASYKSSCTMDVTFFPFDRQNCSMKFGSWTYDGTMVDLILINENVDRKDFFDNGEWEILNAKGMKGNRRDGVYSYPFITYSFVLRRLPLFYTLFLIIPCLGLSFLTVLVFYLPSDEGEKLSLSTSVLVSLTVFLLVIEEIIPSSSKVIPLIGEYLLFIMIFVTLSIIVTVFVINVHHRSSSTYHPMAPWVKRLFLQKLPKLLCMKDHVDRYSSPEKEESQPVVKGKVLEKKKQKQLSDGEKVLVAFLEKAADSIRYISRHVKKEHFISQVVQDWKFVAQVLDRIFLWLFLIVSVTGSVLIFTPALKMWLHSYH
# T3 sequence (Q12809 whole entry): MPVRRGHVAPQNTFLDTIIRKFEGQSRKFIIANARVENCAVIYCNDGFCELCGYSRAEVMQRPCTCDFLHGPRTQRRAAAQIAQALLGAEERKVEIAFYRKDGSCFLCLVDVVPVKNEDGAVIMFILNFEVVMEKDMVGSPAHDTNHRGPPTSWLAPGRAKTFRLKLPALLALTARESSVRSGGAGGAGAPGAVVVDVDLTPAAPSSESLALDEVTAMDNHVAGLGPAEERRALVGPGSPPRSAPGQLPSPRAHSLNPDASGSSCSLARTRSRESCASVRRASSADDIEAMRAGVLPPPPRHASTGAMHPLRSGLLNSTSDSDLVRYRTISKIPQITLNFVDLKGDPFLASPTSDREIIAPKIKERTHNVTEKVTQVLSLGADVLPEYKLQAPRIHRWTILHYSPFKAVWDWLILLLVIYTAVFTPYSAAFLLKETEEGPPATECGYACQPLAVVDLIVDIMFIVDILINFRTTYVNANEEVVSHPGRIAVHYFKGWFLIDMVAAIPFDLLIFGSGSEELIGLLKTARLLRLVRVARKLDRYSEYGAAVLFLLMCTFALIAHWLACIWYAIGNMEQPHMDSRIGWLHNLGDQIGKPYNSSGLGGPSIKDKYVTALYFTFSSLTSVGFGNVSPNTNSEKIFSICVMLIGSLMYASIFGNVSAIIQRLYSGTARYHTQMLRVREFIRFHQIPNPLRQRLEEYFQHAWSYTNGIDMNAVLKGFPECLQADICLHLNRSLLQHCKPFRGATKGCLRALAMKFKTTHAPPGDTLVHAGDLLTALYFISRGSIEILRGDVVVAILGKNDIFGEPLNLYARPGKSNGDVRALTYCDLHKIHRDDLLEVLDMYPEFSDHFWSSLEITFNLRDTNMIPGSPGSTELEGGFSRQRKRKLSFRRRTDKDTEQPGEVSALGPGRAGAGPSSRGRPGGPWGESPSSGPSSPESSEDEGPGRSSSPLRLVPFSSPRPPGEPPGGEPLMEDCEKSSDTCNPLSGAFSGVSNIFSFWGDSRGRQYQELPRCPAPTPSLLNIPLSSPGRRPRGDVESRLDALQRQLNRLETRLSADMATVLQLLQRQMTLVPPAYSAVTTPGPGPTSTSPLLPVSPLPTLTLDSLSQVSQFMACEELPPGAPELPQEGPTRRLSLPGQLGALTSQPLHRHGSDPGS
# T4 sequence (P17787 whole entry): as the sequence (P17787 whole entry) above
# T4 sequence (P43681 whole entry): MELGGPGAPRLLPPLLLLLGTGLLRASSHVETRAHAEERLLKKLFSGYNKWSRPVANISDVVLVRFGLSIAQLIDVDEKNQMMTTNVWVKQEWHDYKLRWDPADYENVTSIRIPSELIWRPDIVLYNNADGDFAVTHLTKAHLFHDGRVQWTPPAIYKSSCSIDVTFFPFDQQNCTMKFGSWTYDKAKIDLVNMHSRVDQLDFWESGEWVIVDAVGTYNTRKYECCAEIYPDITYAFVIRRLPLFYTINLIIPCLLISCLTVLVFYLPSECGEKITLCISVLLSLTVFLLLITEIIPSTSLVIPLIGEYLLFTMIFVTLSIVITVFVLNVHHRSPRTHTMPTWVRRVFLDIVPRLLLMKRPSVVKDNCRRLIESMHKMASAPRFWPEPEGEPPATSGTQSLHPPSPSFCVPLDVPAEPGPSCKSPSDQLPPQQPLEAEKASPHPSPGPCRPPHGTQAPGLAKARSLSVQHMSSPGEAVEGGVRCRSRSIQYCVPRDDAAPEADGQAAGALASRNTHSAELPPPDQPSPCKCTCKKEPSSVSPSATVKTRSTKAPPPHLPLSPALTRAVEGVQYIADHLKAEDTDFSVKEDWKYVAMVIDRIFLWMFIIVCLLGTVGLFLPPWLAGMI
# CYP2C19, sequence (P33261 whole entry, canonical isoform): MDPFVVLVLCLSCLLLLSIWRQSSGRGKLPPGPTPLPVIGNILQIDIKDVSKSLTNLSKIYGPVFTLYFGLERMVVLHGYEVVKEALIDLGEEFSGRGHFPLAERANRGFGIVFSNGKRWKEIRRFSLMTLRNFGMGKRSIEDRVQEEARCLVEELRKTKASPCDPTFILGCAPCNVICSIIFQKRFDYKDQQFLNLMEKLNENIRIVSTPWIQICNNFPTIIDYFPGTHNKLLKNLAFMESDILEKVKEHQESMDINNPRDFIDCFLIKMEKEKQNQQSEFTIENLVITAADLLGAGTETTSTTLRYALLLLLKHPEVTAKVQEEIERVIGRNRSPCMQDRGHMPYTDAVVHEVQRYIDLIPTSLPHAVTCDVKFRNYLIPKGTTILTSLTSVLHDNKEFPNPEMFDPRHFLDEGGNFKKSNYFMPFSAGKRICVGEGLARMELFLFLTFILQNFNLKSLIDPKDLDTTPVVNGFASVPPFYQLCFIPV
# CYP2D6, sequence (P10635 whole entry): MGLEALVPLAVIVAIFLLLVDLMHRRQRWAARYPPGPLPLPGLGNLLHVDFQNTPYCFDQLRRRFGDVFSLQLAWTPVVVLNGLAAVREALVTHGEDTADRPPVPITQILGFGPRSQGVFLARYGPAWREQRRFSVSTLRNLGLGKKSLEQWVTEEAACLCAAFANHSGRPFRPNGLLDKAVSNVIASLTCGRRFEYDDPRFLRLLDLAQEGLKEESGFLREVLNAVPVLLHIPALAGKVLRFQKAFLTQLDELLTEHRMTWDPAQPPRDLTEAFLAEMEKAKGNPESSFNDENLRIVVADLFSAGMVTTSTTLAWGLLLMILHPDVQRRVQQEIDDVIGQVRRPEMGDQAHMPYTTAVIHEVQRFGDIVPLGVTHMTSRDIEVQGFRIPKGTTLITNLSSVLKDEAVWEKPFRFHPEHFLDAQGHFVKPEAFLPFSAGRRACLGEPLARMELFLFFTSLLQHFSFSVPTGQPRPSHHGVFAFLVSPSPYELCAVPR
compound,measurement,setting,value
COCC[C@H]1C[C@@H]1c1cncc(OC[C@@H]2CCN2)c1,IC50,[1],9.7 nM
same,EC50,[2],7.4 nM
"COCC[C@H]1C[C@@H]1c1cncc(OC[C@H]2CCNC2)c1.O=C(O)C(F)(F)F (single isomer, unassigned)",Activity,[3],Toxic
same,Activity,[4],Active
same,Activity,[5],Toxic
same,Activity,[6],Toxic
same,inhibition,[7],inactive
COCC[C@H]1C[C@@H]1c1cncc(OC[C@@H]2CCCN2C)c1.O=C(O)C(F)(F)F,"remaining at 1 h, 0.1 µM",[8],103%
same,permeability,[9],90.9 ×10⁻⁶ cm/s
same,inhibition at 10 µM,[10],21%
same,"remaining at 1 h, 0.1 µM",[11],90.1%
same,"remaining at 2 h, 1 µM",[12],85.7%
same,Activity,[13],Non-toxic
same,PPB,[14],11%
same,inhibition at 0.1 µM,[15],4%
same,Activity,[16],Non-toxic
same,inhibition at 10 µM,[17],44%
same,permeability,[18],18.4 ×10⁻⁶ cm/s
same,Activity,[19],Non-toxic
same,PPB,[20],31%
same,Activity,[21],Non-toxic
same,inhibition at 10 µM,[22],30%
same,EC50,[23],14.4 nM
same,IC50,[1],23.9 nM
same,inhibition at 10 µM,[24],23%
same,inhibition at 10 µM,[25],10%
same,IC50,[26],20 nM
same,Activity,[27],Toxic
same,Activity,[28],Non-toxic
same,Activity,[29],Non-toxic
same,EC50,[2],9 nM
same,Activity,[30],Non-toxic
same,Activity,[31],Non-toxic
same,Stability,[32],Stable
same,inhibition at 1 µM,[33],7%
COCC[C@H]1C[C@@H]1c1cncc(OC[C@@H]2CCCN2C)c1.O=C(O)C(O)C(O)C(=O)O,Activity,[34],Non-toxic
same,Activity,[35],Non-toxic
COCC[C@H]1C[C@@H]1c1cncc(OC[C@@H]2CCCN2)c1,Activity,[36],inactive
same,IC50,[1],223 nM
same,Activity,[4],Active
same,EC50,[2],51.5 nM
same,inhibition,[7],inactive
COCC[C@H]1C[C@@H]1c1cncc(OC[C@@H]2CCCN2C)c1,Activity,[4],Active
same,Activity,[37],Active
same,Activity,[38],Active
same,inhibition,[7],inactive
CN[C@H]1CC[C@@H](c2ccc(Cl)c(Cl)c2)c2ccccc21,Activity,[39],Active
